According to ChEMBL document CHEMBL3124867, “Hepatitis C replication inhibitors that target the viral NS4B protein” (J Med Chem, 2014):
In brackets after ≈: the same amount, converted by molar mass.

How the values were obtained:
Hepatitis C virus [1] = experiment: Antiviral activity against wild-type Hepatitis C virus genotype 1a infected in PXB mouse assessed as log reduction in viral mRNA titer at 100 mg/kg, po bid every 12 hrs for 7 days relative to control; type: functional, Hepacivirus hominis, subtype 1a
Procedure, shortened: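 PXB mice were infected with HCV genotype 1a wild-type virus and treated 5−8 weeks later (n = 4/group). Oral dosing b.i.d. for 7 days: prodrug at 10 or 30 mg/kg, or positive control at 100 mg/kg. Serum HCV RNA titers (viral load) were followed over the course of dosing.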

[2] = Plasma protein binding in CD rat at 5 uM after 4 hrs by rapid equilibrium dialysis method; type: ADME, cell-free; details: read-out: PPB (converted)
[3] = Lipophilicity, log D of the compound by chromatographic analysis; type: physicochemical
Procedure, shortened: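 Lipophilicity was measured chromatographically and reported as ChromLogD; ≥6 replicates.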

Huh-7 = experiment: Cytotoxicity against human HuH7 cells at 50 uM after 2 days by Cell Titer Glo assay; type: cell-based; details: huh-7, 48 h
Procedure, shortened: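 Huh7 cells were exposed to compound at 50 μM for 2 days and scored for cellular toxicity.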

Hepatitis C virus [4] = experiment: Antiviral activity against Hepatitis C virus genotype 1a infected in human HuH7 cells after 48 hrs by luciferase reporter gene assay; type: functional, organism-based, Hepacivirus hominis; details: subtype 1a, Huh-7, 48 h
[5] = Displacement of [3H]-3-(1-(3-chloro-6-isopropyl-8-(trifluoromethyl)imidazo[1,2-a]pyridine-2-carbonyl)piperidin-4-yl)oxazolidin-2-one from HCV genotype 1b C-terminal His-tagged NS4B (1 to 261 aa) expressed in baculovirus infected SF9 cells after overnight incubation; parameters: species or system Hepatitis C virus subtype 1b
[6] = Plasma protein binding in cynomolgus monkey at 5 uM after 4 hrs by rapid equilibrium dialysis method; type: ADME, cell-free, Macaca fascicularis; details: read-out: PPB (converted)
[7] = AUC (0 to 24 hrs) in CD rat at 300 mg/kg, po by LC/MS/MS analysis; type: ADME, organism-based; parameters: time < 24 hr, dose 300 mg/kg, route oral; details: plasma
Procedure, shortened: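 CD rats were given a single oral dose of 300 mg/kg of parent suspension or of prodrug. Plasma was assayed for the parent drug and for uncleaved prodrug.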

[8] = Plasma protein binding in beagle dog at 5 uM after 4 hrs by rapid equilibrium dialysis method; type: ADME, cell-free, Canis lupus familiaris; details: read-out: PPB (converted)
Hepatitis C virus [9] = experiment: Antiviral activity against Hepatitis C virus genotype 1b expressing NS4B V105M mutant infected in human HuH7 cells after 48 hrs by luciferase reporter gene assay; type: functional, organism-based, Hepacivirus hominis; details: Huh-7, 48 h
Hepatitis C virus [10] = experiment: Antiviral activity against Hepatitis C virus genotype 1a; type: functional, Hepacivirus hominis; details: subtype 1a
[11] = Aqueous solubility in fasted state simulated intestinal fluid at pH 6.5 by LC/UV analysis; type: physicochemical
Hepatitis C virus [12] = experiment: Antiviral activity against Hepatitis C virus genotype 1b infected in human HuH7 cells after 48 hrs by luciferase reporter gene assay; type: functional, organism-based, Hepacivirus hominis; details: Huh-7, 48 h
[13] = Plasma protein binding in human at 5 uM after 4 hrs by rapid equilibrium dialysis method; type: ADME, cell-free; details: read-out: PPB (converted)
Rattus norvegicus = species on record: Rattus norvegicus; experiment: Cardiovascular toxicity in rat after 7 days; type: organism-based; details: in vivo, 168 h
Hepatocyte [14] = experiment: Drug metabolism in human hepatocytes assessed as oxidation of the terminal bicyclohexane substituent at 10 uM by LC/MS/MS analysis; type: ADME, cell-based
[15] = Clearance in CD rat at 1 mg/kg, iv by LC/MS/MS analysis; type: ADME, organism-based; parameters: dose 1 mg/kg, route intravenous; details: in vivo
Procedure, shortened: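 Intravenous dose of 1 mg/kg in DMSO/20% HP-β-CD (10:90) (n = 4). Clearance, Vdss and t1/2 were derived from the plasma concentration–time profiles.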

Hepatocyte [16] = experiment: Drug metabolism in rat hepatocytes assessed as oxidation of the terminal bicyclohexane substituent at 10 uM by LC/MS/MS analysis; type: ADME, cell-based
Hepatitis C virus [17] = experiment: Antiviral activity against Hepatitis C virus genotype 1b expressing NS4B H94N mutant infected in human HuH7 cells after 48 hrs by luciferase reporter gene assay; type: functional, organism-based, Hepacivirus hominis; details: Huh-7, 48 h

| Structure (SMILES) | FC (Hepatitis C virus [1]) | fraction unbound at 4 h, 5 µM [2] | chromatographic logD [3] | Activity (Huh-7) | EC50 (Hepatitis C virus [4]) [nM] | IC50 [5] [nM] | fraction unbound at 4 h, 5 µM [6] | AUC(0-t) at 24 h [7] [ng·h/mL] | fraction unbound at 4 h, 5 µM [8] | EC50 (Hepatitis C virus [9]) [nM] | EC90 (Hepatitis C virus [10]) [nM] | solubility [11] [µg/mL] | EC50 (Hepatitis C virus [12]) [nM] | fraction unbound at 4 h, 5 µM [13] | Activity (Rattus norvegicus) | Stability (Hepatocyte [14]) | clearance [15] [mL/min/kg] | Stability (Hepatocyte [16]) | EC50 (Hepatitis C virus [17]) [nM] |
| --- | --- | --- | --- | --- | --- | --- | --- | --- | --- | --- | --- | --- | --- | --- | --- | --- | --- | --- | --- |
| CNC(=O)c1c(-c2ccc(F)cc2)oc2cc(N(CCO)S(C)(=O)=O)c(C3CC3)cc12 [NESBUVIR] | 2.2 | – | – | – | – | – | – | – | – | – | – | – | – | – | – | – | – | – | – |
| O=C(c1nc2c(C(F)(F)F)cc(C3CC3)cn2c1Cl)N1CCN([C@H]2CC[C@H](O)CC2)C(=O)C1 | – | 0.2 | 3.5 | Non-toxic | 1 | 53 | 0.23 | 11300 | 0.34 | 730 | 29 | 11 (≈ 22.7 µM) | 7 | 0.17 | Toxic | – | – | – | – |
| O=C(c1nn2c(C(F)(F)F)cc(C3CC3)cc2c1Cl)N1CCN([C@@H]2C[C@H]3C[C@H]3C2)C(=O)C1 | – | – | 6.4 | – | 0.1 | 4 | – | – | – | 2 | – | – | 0.06 | – | – | Unstable | 70 | Unstable | 0.7 |
